Experimental data: ChEMBL document CHEMBL1151910, “Synthesis and antirhinovirus activity of new 3-benzyl chromene and chroman derivatives” (Bioorg Med Chem, 2009); call rule not given here

Legend:
[1] = Cytotoxicity against human HeLa Ohio cells assessed as maximal non-cytotoxic concentration after 3 days by XTT assay; assay type: cell-based; conditions: read-out: MNCC
[2] = Cytotoxicity against human HeLa Ohio cells after 3 days by XTT assay; assay type: cell-based; conditions: read-out: TC50
[3] = test system: rhinovirus A1B; test: Antiviral activity against HRV 1B infected in human HeLa Ohio cells assessed as reduction in viral plaque formation after 3 days by neutral red uptake assay; assay type: functional, organism-based, Human rhinovirus 1B; conditions: Rhinovirus A, 72 h
Method in brief: (§1)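 HeLa (Ohio) monolayers were infected with enough virus for about 100 plaques per well, adsorbed 1 h at 33 °C, then overlaid with plaque medium with or without fourfold drug dilutions. After 3 days at 33 °C, cells were stained with neutral red (0.2 mg/mL in PBS pH 7.4) and plaques counted. IC50 was read from a plot of % plaque reduction vs log dose against mock-treated control.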

[4] = test system: rhinovirus A1B; test: Antiviral activity against HRV 1B infected in human HeLa Ohio cells assessed as reduction in viral plaque formation at maximum non-cytotoxic concentration after 3 days by neutral red uptake assay; assay type: functional, Human rhinovirus 1B
Method in brief: (§2)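 Plaque reduction on HeLa (Ohio) monolayers, with dosing starting from the maximum non-cytotoxic concentration. Virus was adsorbed 1 h at 33 °C, then cells got plaque overlay with fourfold drug dilutions, 3 days at 33 °C, and neutral red staining. Values are % plaque reduction at that concentration vs mock-treated control.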

[5] = test system: rhinovirus B14; test: Antiviral activity against HRV 14 infected in human HeLa Ohio cells assessed as reduction in viral plaque formation after 3 days by neutral red uptake assay; assay type: functional, organism-based; method in brief: as §1
[6] = test system: rhinovirus B14; test: Antiviral activity against HRV 14 infected in human HeLa Ohio cells assessed as reduction in viral plaque formation at maximum non-cytotoxic concentration after 3 days by neutral red uptake assay; assay type: functional; method in brief: as §2
[7] = Therapeutic index, ratio of TC50 for human HeLa Ohio cells to IC50 for HRV1B infected in human HeLa Ohio cells; assay type: cell-based; conditions: read-out: TI

Clc1ccc(C2CCc3cc(Cl)ccc3O2)cc1 (stereo unspecified)
MNTC at 72 h [1]: 25 µM

Clc1ccc2c(c1)CC(Cc1ccccc1)CO2 (stereo unspecified)
MNTC at 72 h [1]: 25 µM

Clc1ccc2c(c1)C/C(=C/c1ccccc1)CO2
MNTC at 72 h [1]: 25 µM

C1=C(Cc2ccccc2)COc2ccccc21
MNTC at 72 h [1]: 25 µM

c1ccc(CC2COc3ccccc3C2)cc1 (stereo unspecified)
MNTC at 72 h [1]: 25 µM

C(=C1/COc2ccccc2C1)/c1ccccc1
MNTC at 72 h [1]: 25 µM

O[C@H]1c2cc(Cl)ccc2OC[C@H]1Cc1ccc(Cl)cc1 (relative stereo)
MNTC at 72 h [1]: 25 µM

O[C@H]1c2ccccc2OC[C@H]1Cc1ccc(Cl)cc1 (relative stereo)
MNTC at 72 h [1]: 12.5 µM

O[C@H]1c2ccccc2OC[C@H]1Cc1ccccc1 (relative stereo)
CC50 at 72 h [2]: 150 µM | MNTC at 72 h [1]: 25 µM | IC50 [3]: 3.49 µM | inhibition (INH) [4]: 50% | IC50 ([5]; Rhinovirus B, HeLa, 72 h): > 25 µM | inhibition (INH) [6]: 15.9% | selectivity ratio [7]: 43

O[C@H]1c2ccccc2OC[C@@H]1Cc1ccccc1 (relative stereo)
CC50 at 72 h [2]: > 200 µM | MNTC at 72 h [1]: 25 µM | IC50 [3]: 3.59 µM | inhibition (INH) [4]: 50% | IC50 ([5]; hela): Not Active | selectivity ratio [7]: > 55.7
